Data published in ChEMBL document CHEMBL1140727, “Structural diversity and plasticity associated with nucleotides targeting orotidine monophosphate decarboxylase” (J Med Chem, 2008).
Calls of active or inactive are those of the source. The calls are words filed in the database; no cut-off is given here.

Columns and labels:
[1] = Inhibition of Methanobacterium thermoautotrophicum ODCase; set-up: species or system Methanothermobacter thermautotrophicus
[2] = Inhibition of human ODCase
[3] = Inhibition of Plasmodium falciparum ODCase
Plasmodium falciparum [4] = test: Inhibition of Plasmodium falciparum ODCase upto 10 or 20 mM
In short: (§1)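 Run by ITC at 37 °C. ODCase stock (60 µM in 50 mM Tris pH 7.5, 20 mM DTT, 40 mM NaCl) was held overnight at room temperature. Final mixture: 60 nM enzyme in degassed 50 mM Tris pH 7.4, 1 mM DTT, with nucleotide varied 0–20 mM. Started by a single 3.4 µL injection of 5 mM OMP. Competitive analysis by rate-equation fit and double-reciprocal plots.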

[5] = target: T1, Orotidine 5'-phosphate decarboxylase (Saccharomyces cerevisiae S288c, UniProt P03962); test: Inhibition of yeast ODCase
T1 sequence (P03962 whole entry): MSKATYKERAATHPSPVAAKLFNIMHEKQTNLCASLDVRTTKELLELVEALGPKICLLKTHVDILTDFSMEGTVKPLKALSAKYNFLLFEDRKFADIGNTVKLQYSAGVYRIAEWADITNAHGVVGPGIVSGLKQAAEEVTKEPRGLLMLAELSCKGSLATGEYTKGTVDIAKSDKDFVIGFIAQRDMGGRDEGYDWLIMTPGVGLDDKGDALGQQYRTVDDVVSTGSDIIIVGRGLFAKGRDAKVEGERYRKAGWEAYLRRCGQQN

Homo sapiens [6] = species: Homo sapiens; test: Inhibition of human ODCase upto 10 or 20 mM
In short: (§2)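 Enzyme was a truncated C-terminal portion of human UMP synthase, expressed in E. coli BL-21 with the His6 tag removed by thrombin. Stock (60 µM) was incubated overnight at 4 °C. Enzyme plus nucleotide ([…]) in 50 mM Tris pH 7.5, 1 mM DTT was followed by ITC at 37 °C. Started by a 5.7 µL injection of 5 mM OMP (20 µM final). Competitive Ki fit.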

Plasmodium falciparum [7] = test: Activity of Plasmodium falciparum ODCase; in short: as §1
[8] = system: Methanothermobacter thermautotrophicus; test: Activity of Methanobacterium thermoautotrophcium ODCase
In short: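 Isothermal titration calorimetry at 55 °C. Enzyme stock (20 µM in 50 mM Tris pH 7.5, 20 mM DTT, 40 mM NaCl) was stabilized overnight at room temperature. Assay: 20 nM ODCase in 50 mM Tris pH 7.5, 1 mM DTT, with fixed nucleotide levels (0–20 mM). Started by a single injection of 5 mM OMP (40 µM final). Competitive Ki from rate fitting, checked by double-reciprocal plots.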

Homo sapiens [9] = species: Homo sapiens; test: Activity of human ODCase; in short: as §2

`O=c1ccn([C@@H]2O[C@H](COP(=O)(O)O)[C@@H](O)[C@H]2O)c(=O)[nH]1` showed a Ki [1] of 330 µM, a Ki [2] of 220 µM and a Ki [3] of 210 µM.

With `Cc1cn([C@H]2C[C@H](O)[C@@H](COP(=O)(O)O)O2)c(=O)[nH]c1=O` the Ki [1] was 3300 µM, the Ki [2] was 8700 µM and the Ki [3] was 10000 µM.

For `Nc1ncnc2c1ncn2[C@@H]1O[C@H](COP(=O)(O)O)[C@@H](O)[C@H]1O`, the Ki [1] was 3500 µM, the Ki [2] was 4300 µM and the Activity (Plasmodium falciparum [4]) was “inactive”.

For `O=c1[nH]c(=O)c2ncn([C@@H]3O[C@H](COP(=O)(O)O)[C@@H](O)[C@H]3O)c2[nH]1`, the Ki [1] was 130 µM, the Ki [5] was 0.4 µM and the Ki [2] was 0.7 µM. It also gave a Ki [3] of 43 µM.

With `Nc1ccn([C@@H]2O[C@H](COP(=O)(O)O)[C@@H](O)[C@H]2O)c(=O)n1` the Ki [1] was 1200 µM, the Ki [2] was 1400 µM and the Activity (Plasmodium falciparum [4]) was “inactive”.

With `Nc1ncnc2c1ncn2[C@H]1C[C@H](O)[C@@H](COP(=O)(O)O)O1` the Ki [1] was over 10000 µM, the Ki [2] was 7400 µM and the Activity (Plasmodium falciparum [4]) was “inactive”.

For `Nc1nc2c(ncn2[C@@H]2O[C@H](COP(=O)(O)O)[C@@H](O)[C@H]2O)c(=O)[nH]1`, the Ki [1] was 4200 µM, the Activity (Homo sapiens [6]) was “inactive” and the Ki [3] was 2100 µM.

For `O=C(O)c1cc(=O)[nH]c(=O)n1[C@@H]1O[C@H](COP(=O)(O)O)[C@@H](O)[C@H]1O`, the Km (Plasmodium falciparum [7]) was 1.3 µM, the kcat (Plasmodium falciparum [7]) was 6.7 s⁻¹ and the Km [8] was 4.8 µM. For the same molecule, the kcat [8] was 20.7 s⁻¹, the Km (Homo sapiens [9]) was 1.7 µM and the kcat (Homo sapiens [9]) was 8.1 s⁻¹.
